# According to ChEMBL document CHEMBL1155242, “Radiolabeled 5-iodo-3'-O-(17beta-succinyl-5alpha-androstan-3-one)-2'-deoxyuridine and its 5'-monophosphate for imaging and therapy of androgen receptor-positive cancers: synthesis and biological evaluation” (J Med Chem, 2009):
# Columns and labels:
# Liver = assay: Biodistribution in liver of athymic NCr mouse xenografted with human OVCAR-3 cells assessed per gram of tissue at an average 39.5 uCi/dose, ip administered 9 days after tumor implantation as six fractionated doses every 4 days measured after 2 weeks of last dose by gamma counting; assay type: ADME, organism-based; settings: in vivo, 336 h
# Procedure, shortened: (§1)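 OVCAR-3-bearing and healthy athymic mice given fractionated ip doses on the six-dose every-4-days schedule; tissues, tumor and lavaged cells γ-counted at necropsy, %ID/g; DNA-bound 125I in cells measured as cpm/cell.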
# Spleen = assay: Biodistribution in spleen of athymic NCr mouse xenografted with human OVCAR-3 cells assessed per gram of tissue at an average 39.5 uCi/dose, ip administered 9 days after tumor implantation as six fractionated doses every 4 days measured after 2 weeks of last dose by gamma counting; assay type: ADME, organism-based; settings: in vivo, 336 h; procedure, shortened: as §1
# Mus musculus [1] = assay: Toxicity in athymic NCr mouse xenografted with human OVCAR-3 cells assessed as hematocrit level at 0.25 mCi, ip administered 31 days after tumor implantation as single bolus dose measured 55 days after implantation by gamma counting in presence of SHBG (Rvb= 51.4 +/- 1.6 %); assay type: organism-based; settings: in vivo, 1320 h
# OVCAR-3 [2] = assay: Cellular uptake in human OVCAR-3 cells expressing androgen receptor at 1.75 uCi/mL; assay type: ADME, cell-based; settings: TDE = time-dependent effect
# Procedure, shortened: (§2)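 NIH:OVCAR-3 cells in complete RPMI-1640 exposed to the radioligand for 24 h (concentration series) or at 1.75 μCi/mL for set times; medium then replaced and cells cultured further 24–48 h; whole-cell and DNA uptake in cpm/cell.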
# OVCAR-3 [3] = assay: Cellular uptake in human OVCAR-3 cells expressing androgen receptor after 24 hrs; assay type: ADME, cell-based; settings: ovcar-3, 24 h; procedure, shortened: as §2
# [4] = Biodistribution in small intestine of athymic NCr mouse xenografted with human OVCAR-3 cells assessed per gram of tissue at an average 39.5 uCi/dose, ip administered 9 days after tumor implantation as six fractionated doses every 4 days measured after 2 weeks of last dose by gamma counting; assay type: ADME, organism-based; settings: in vivo, 336 h; procedure, shortened: as §1
# Lung = assay: Biodistribution in lung of athymic NCr mouse xenografted with human OVCAR-3 cells assessed per gram of tissue at an average 39.5 uCi/dose, ip administered 9 days after tumor implantation as six fractionated doses every 4 days measured after 2 weeks of last dose by gamma counting; assay type: ADME, organism-based; settings: in vivo, 336 h; procedure, shortened: as §1
# Albumin = Albumin (Mus musculus, UniProt P07724); assay: Binding affinity to mouse serum albumin at 20 uCi after 60 mins by size-exclusion HPLC analysis; assay type: ADME; settings: isolated protein, 1 h
# Chain of Albumin (P07724 whole entry): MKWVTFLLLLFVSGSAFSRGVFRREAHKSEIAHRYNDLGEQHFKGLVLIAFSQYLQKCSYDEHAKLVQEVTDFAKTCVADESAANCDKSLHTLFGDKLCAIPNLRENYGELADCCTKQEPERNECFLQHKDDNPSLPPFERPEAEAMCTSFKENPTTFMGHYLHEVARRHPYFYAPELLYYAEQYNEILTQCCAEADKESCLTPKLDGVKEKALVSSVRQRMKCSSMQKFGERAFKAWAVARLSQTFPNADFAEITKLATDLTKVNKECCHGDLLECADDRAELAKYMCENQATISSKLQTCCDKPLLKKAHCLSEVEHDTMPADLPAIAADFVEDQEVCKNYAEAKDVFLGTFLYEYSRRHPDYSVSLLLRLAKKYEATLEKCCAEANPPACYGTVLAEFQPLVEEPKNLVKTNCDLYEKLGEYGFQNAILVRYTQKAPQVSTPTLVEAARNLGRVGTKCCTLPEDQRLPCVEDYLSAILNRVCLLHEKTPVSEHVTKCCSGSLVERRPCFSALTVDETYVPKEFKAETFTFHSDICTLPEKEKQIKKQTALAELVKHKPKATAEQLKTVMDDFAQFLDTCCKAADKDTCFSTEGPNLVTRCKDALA
# OVCAR-3 [5] = assay: Cellular uptake in human OVCAR-3 cells expressing androgen receptor assessed as ratio of [125I]UdR to thymidine incorporation in DNA at 1.75 uCi/mL after 24 hrs by gamma counting; assay type: ADME, cell-based; settings: ovcar-3, 24 h
# Procedure, shortened: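 OVCAR-3 cells treated with the radioligand; fraction of DNA thymidine replaced by 125IUdR determined after 24 h.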
# [6] = target: T1, Sex hormone-binding globulin (Homo sapiens, UniProt P04278); assay: Binding affinity to human sex hormone binding globulin at 20 uCi after 60 mins by size-exclusion HPLC analysis; assay type: ADME; settings: 1 h
# T1 sequence (P04278 whole entry): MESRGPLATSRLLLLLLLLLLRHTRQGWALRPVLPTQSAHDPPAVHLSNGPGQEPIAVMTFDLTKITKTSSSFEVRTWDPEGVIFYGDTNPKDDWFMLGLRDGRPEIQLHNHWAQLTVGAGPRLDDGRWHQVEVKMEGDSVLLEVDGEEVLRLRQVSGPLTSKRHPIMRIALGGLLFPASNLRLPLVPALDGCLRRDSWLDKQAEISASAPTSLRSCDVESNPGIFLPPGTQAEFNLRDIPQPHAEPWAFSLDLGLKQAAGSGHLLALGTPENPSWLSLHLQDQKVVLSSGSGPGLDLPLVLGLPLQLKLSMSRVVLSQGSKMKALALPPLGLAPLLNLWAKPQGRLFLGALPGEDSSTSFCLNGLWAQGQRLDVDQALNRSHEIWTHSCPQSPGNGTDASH
# Procedure, shortened: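 Radioligand incubated 60 min with purified human SHBG or with human, rabbit or mouse serum. Size-exclusion HPLC (TSK3000): 0.1 M potassium phosphate/0.1 M Na2SO4 1:1 pH 6.8 for 20 min, then 0–40% CH3CN over 20 min, held 30 min, 0.7 mL/min.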
# Mus musculus [7] = assay: Toxicity in athymic NCr mouse xenografted with human OVCAR-3 cells assessed as hemoglobin level at 0.25 mCi, ip administered 31 days after tumor implantation as single bolus dose measured 55 days after implantation […] in presence of SHBG (RVb= 11.5 +/- 1.3 g/dL); assay type: organism-based; settings: in vivo
# [8] = Ratio of drug level in tumor to uterus in athymic NCr mouse xenografted with human OVCAR-3 cells at 180 uCi, ip administered 9 days after tumor implantation as six fractionated doses every 4 days measured after 24 hrs by gamma counting; assay type: ADME, organism-based; settings: in vivo
# [9] = Ratio of drug level in tumor to blood in athymic NCr mouse xenografted with human OVCAR-3 cells at 180 uCi, ip administered 9 days after tumor implantation as six fractionated doses every 4 days measured after 24 hrs by gamma counting; assay type: ADME, organism-based; settings: tumour
# [10] = Ratio of drug level in tumor to blood in athymic NCr mouse xenografted with human OVCAR-3 cells at 180 uCi, ip administered 9 days after tumor implantation as six fractionated doses every 4 days measured after 48 hrs by gamma counting; assay type: ADME, organism-based; settings: tumour
# [11] = Ratio of drug level in tumor to kidney in athymic NCr mouse xenografted with human OVCAR-3 cells at 180 uCi, ip administered 9 days after tumor implantation as six fractionated doses every 4 days measured after 72 hrs by gamma counting; assay type: ADME, organism-based; settings: in vivo
# OVCAR-3 [12] = assay: Cytotoxicity against human OVCAR-3 cells expressing androgen receptor at 5 uCi/mL after 24 hrs; assay type: functional
# [13] = Ratio of drug level in tumor to kidney in athymic NCr mouse xenografted with human OVCAR-3 cells at 180 uCi, ip administered 9 days after tumor implantation as six fractionated doses every 4 days measured after 24 hrs by gamma counting; assay type: ADME, organism-based; settings: in vivo
# [14] = Chemical stability in RPMI-1640 serum-free medium assessed as compound hydrolysis at 12.2 uCi after 24 hrs by HPLC analysis; assay type: physicochemical; settings: read-out: Activity
# [15] = Biodistribution in uterus of athymic NCr mouse xenografted with human OVCAR-3 cells assessed per gram of tissue at 1.12 uCi, ip after 72 hrs by gamma counting; assay type: ADME, organism-based; settings: in vivo
# [16] = Ratio of drug level in tumor to liver in athymic NCr mouse xenografted with human OVCAR-3 cells at 180 uCi, ip administered 9 days after tumor implantation as six fractionated doses every 4 days measured after 24 hrs by gamma counting; assay type: ADME, organism-based; settings: in vivo
# [17] = Biodistribution in nonadherent tumors in stomach of athymic NCr mouse xenografted with human OVCAR-3 cells at 45 uCi, ip after 72 hrs by gamma counting; assay type: ADME, organism-based; settings: in vivo
# Procedure, shortened: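 Athymic NCr-nu/nu mice with ip OVCAR-3; 45 μCi given ip without prior SSKI. Whole-body planar imaging at 72 h with region-of-interest analysis as percent of whole-body activity; peritoneal lavage cells and ascites counted.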
# [18] = Stability in mouse serum assessed as intact compound remaining at 10 to 20 uCi/mL after 10 mins by size-exclusion HPLC analysis; assay type: ADME, cell-free; settings: read-out: Stability
# Procedure, shortened: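 The compound was incubated in mouse serum, which lacks circulating SHBG. Aliquots were analysed on size-exclusion HPLC (TSK3000; phosphate/Na2SO4 buffer, pH 6.8, then an acetonitrile gradient). Extracts were analysed by C18 reversed-phase HPLC to measure intact compound remaining over time.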
smiles,measurement,setting,value
C[C@]12CCC(=O)C[C@@H]1CC[C@@H]1[C@@H]2CC[C@]2(C)[C@@H](OC(=O)CCC(=O)O[C@H]3C[C@H](n4cc([125I])c(=O)[nH]c4=O)O[C@@H]3COP(=O)(O)O)CC[C@@H]12,Drug uptake,Liver,0.017 %ID
same,Drug uptake,Spleen,0.043 %ID
same,Activity,Mus musculus [1],55.2%
same,Drug uptake,OVCAR-3 [2],tde
same,Drug uptake,OVCAR-3 [3],Dose-dependent effect
same,Drug uptake,[4],0.011 %ID
same,Drug uptake,Lung,0.008 %ID
same,Activity,Albumin,Active
same,Ratio,OVCAR-3 [5],0.002
same,Activity,[6],Active
same,Activity,Mus musculus [7],12.2 g/dL
C[C@]12CCC(=O)C[C@@H]1CC[C@@H]1[C@@H]2CC[C@]2(C)[C@@H](OC(=O)CCC(=O)O[C@H]3C[C@H](n4cc([125I])c(=O)[nH]c4=O)O[C@@H]3CO)CC[C@@H]12,Ratio,[8],29.9
same,Ratio,[9],64.7
same,Ratio,[10],36.5
same,Ratio,[11],31.9
same,Activity,OVCAR-3 [12],20%
same,Ratio,[13],79.1
same,"degraded at 24 h, 12.2 uCi",[14],30%
same,Drug uptake,[15],1 %ID
same,Ratio,[16],65
same,Drug uptake,[17],3.4%
same,remaining at 10 min,[18],< 1.5%
